According to ChEMBL document CHEMBL3259739, “Synthesis and structure-activity relationship of trisubstituted thiazoles as Cdc7 kinase inhibitors” (Eur J Med Chem, 2014):

target: Hepatocyte growth factor receptor (Homo sapiens) (UniProt P08581); assay: Inhibition of MET (unknown origin) at 1 uM relative to control; values are per cent of control; details: not given
Sequence (P08581 whole entry): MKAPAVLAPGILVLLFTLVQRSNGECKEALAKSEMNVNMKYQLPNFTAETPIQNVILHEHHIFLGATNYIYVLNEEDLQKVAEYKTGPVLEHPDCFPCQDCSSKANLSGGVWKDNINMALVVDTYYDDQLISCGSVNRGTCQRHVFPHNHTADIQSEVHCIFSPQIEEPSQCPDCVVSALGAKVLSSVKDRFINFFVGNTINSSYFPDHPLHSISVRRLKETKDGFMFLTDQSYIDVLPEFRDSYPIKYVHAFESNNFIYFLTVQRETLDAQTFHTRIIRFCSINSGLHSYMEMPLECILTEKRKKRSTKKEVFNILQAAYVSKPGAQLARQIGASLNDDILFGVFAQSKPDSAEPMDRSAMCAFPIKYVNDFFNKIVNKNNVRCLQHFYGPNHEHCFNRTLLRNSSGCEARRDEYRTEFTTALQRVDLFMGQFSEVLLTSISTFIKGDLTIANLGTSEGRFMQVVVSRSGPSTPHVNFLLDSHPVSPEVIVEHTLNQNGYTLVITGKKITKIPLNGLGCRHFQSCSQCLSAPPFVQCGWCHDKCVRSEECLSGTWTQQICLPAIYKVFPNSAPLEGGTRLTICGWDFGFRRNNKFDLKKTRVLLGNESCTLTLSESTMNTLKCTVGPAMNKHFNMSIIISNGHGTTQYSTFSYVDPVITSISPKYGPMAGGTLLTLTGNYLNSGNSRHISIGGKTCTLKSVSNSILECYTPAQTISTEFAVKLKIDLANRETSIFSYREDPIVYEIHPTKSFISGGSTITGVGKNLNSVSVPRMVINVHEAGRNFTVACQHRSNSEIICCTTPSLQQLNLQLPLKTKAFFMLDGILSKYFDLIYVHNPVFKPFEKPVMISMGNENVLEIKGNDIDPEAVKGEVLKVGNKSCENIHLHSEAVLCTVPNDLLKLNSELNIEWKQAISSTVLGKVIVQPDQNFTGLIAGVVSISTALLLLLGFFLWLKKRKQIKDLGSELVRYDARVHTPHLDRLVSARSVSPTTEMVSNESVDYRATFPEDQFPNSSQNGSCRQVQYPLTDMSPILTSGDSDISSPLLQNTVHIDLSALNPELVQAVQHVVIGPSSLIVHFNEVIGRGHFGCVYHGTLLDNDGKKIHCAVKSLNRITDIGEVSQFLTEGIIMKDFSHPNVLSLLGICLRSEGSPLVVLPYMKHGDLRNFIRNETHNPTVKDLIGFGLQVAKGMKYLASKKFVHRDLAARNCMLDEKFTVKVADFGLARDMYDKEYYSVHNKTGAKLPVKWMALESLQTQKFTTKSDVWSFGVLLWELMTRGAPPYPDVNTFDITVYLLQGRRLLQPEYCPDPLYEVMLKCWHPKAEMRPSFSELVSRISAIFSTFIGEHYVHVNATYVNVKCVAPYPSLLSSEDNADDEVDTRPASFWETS

Row | residual activity [%] | SMILES
1 | 86 | COc1ccc(-c2nc(-c3ccnc(N)n3)sc2C(N)=O)c(Cl)c1
2 | 81 | CCOC(=O)c1sc(-c2ccncc2)nc1O

Row | SMILES | residual activity [%]
3 | NC(=O)c1sc(-c2ccnc(N)n2)nc1-c1ccc(Cl)cc1Cl | 88

target: Serine/threonine-protein kinase Nek4 (Homo sapiens) (UniProt P51957); assay: Inhibition of NEK4 (unknown origin) at 1 uM relative to control; values are per cent of control; details: not given

Row | residual activity [%] | SMILES
4 | 76 | COc1ccc(-c2nc(-c3ccnc(N)n3)sc2C(N)=O)c(Cl)c1
5 | 100 | CCOC(=O)c1sc(-c2ccncc2)nc1O

Row | SMILES | residual activity [%]
6 | NC(=O)c1sc(-c2ccnc(N)n2)nc1-c1ccc(Cl)cc1Cl | 93

target: Interferon-induced, double-stranded RNA-activated protein kinase (Homo sapiens) (UniProt P19525); assay: Inhibition of PRKR (unknown origin) at 1 uM relative to control; details: values are per cent of control
Sequence (P19525 whole entry): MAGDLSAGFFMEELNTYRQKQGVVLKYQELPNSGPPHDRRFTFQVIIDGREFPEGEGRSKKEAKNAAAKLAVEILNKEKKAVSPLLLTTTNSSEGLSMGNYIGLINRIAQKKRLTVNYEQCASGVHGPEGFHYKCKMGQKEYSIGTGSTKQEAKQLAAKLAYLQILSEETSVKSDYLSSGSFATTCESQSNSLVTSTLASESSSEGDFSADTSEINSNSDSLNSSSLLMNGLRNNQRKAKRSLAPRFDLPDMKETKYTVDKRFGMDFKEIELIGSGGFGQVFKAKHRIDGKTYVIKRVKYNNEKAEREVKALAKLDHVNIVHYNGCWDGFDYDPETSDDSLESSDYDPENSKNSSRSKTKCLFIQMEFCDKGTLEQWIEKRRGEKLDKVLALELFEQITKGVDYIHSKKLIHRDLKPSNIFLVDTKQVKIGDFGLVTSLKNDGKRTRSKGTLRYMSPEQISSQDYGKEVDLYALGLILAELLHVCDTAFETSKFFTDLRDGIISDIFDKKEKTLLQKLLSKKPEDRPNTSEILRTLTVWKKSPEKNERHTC
Method in brief: (§1)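 KinomeSCAN competitive binding panel of 100 kinases; compounds tested at 1 µM in duplicate; read-out is percent […] control.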

Row | residual binding, % of control [%] | SMILES
7 | 92 | COc1ccc(-c2nc(-c3ccnc(N)n3)sc2C(N)=O)c(Cl)c1
8 | 92 | CCOC(=O)c1sc(-c2ccncc2)nc1O

Row | SMILES | residual binding, % of control [%]
9 | NC(=O)c1sc(-c2ccnc(N)n2)nc1-c1ccc(Cl)cc1Cl | 68

target: Mitogen-activated protein kinase kinase kinase kinase 1 (Homo sapiens) (UniProt Q92918); assay: Inhibition of HPK1 (unknown origin) at 1 uM relative to control; values are per cent of control; details: not given

Row | residual activity [%] | SMILES
10 | 100 | COc1ccc(-c2nc(-c3ccnc(N)n3)sc2C(N)=O)c(Cl)c1
11 | 81 | CCOC(=O)c1sc(-c2ccncc2)nc1O

Row | SMILES | residual activity [%]
12 | NC(=O)c1sc(-c2ccnc(N)n2)nc1-c1ccc(Cl)cc1Cl | 64

target: Tyrosine-protein kinase Fyn (Homo sapiens) (UniProt P06241); assay: Inhibition of FYN (unknown origin) at 1 uM relative to control; values are per cent of control; details: not given

Row | residual activity [%] | SMILES
13 | 87 | COc1ccc(-c2nc(-c3ccnc(N)n3)sc2C(N)=O)c(Cl)c1
14 | 100 | CCOC(=O)c1sc(-c2ccncc2)nc1O

Row | SMILES | residual activity [%]
15 | NC(=O)c1sc(-c2ccnc(N)n2)nc1-c1ccc(Cl)cc1Cl | 76

target: Dual specificity protein kinase CLK1 (Homo sapiens) (UniProt P49759); assay: Inhibition of CLK1 (unknown origin) at 1 uM relative to control; values are per cent of control; details: not given
Sequence (P49759 whole entry, looked up): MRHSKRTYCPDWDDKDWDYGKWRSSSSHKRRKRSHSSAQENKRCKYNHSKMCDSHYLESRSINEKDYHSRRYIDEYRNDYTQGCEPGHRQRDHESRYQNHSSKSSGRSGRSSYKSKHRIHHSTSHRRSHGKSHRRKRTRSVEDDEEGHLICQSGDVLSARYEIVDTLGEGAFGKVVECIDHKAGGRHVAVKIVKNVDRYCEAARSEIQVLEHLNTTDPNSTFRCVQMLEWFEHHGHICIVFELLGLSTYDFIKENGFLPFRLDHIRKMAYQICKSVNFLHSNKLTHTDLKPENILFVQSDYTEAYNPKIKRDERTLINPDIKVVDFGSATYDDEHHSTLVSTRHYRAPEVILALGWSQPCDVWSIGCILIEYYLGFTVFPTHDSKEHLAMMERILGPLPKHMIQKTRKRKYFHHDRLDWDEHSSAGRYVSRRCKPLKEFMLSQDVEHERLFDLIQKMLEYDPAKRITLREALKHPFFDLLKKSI

Row | residual activity [%] | SMILES
16 | 2.3 | COc1ccc(-c2nc(-c3ccnc(N)n3)sc2C(N)=O)c(Cl)c1
17 | 90 | CCOC(=O)c1sc(-c2ccncc2)nc1O

Row | SMILES | residual activity [%]
18 | NC(=O)c1sc(-c2ccnc(N)n2)nc1-c1ccc(Cl)cc1Cl | 1.3

target: T1, Cyclin-G-associated kinase (Homo sapiens) (UniProt O14976); assay: Inhibition of GAK (unknown origin) at 1 uM relative to control; values are per cent of control; details: not given
T1 sequence (whole entry): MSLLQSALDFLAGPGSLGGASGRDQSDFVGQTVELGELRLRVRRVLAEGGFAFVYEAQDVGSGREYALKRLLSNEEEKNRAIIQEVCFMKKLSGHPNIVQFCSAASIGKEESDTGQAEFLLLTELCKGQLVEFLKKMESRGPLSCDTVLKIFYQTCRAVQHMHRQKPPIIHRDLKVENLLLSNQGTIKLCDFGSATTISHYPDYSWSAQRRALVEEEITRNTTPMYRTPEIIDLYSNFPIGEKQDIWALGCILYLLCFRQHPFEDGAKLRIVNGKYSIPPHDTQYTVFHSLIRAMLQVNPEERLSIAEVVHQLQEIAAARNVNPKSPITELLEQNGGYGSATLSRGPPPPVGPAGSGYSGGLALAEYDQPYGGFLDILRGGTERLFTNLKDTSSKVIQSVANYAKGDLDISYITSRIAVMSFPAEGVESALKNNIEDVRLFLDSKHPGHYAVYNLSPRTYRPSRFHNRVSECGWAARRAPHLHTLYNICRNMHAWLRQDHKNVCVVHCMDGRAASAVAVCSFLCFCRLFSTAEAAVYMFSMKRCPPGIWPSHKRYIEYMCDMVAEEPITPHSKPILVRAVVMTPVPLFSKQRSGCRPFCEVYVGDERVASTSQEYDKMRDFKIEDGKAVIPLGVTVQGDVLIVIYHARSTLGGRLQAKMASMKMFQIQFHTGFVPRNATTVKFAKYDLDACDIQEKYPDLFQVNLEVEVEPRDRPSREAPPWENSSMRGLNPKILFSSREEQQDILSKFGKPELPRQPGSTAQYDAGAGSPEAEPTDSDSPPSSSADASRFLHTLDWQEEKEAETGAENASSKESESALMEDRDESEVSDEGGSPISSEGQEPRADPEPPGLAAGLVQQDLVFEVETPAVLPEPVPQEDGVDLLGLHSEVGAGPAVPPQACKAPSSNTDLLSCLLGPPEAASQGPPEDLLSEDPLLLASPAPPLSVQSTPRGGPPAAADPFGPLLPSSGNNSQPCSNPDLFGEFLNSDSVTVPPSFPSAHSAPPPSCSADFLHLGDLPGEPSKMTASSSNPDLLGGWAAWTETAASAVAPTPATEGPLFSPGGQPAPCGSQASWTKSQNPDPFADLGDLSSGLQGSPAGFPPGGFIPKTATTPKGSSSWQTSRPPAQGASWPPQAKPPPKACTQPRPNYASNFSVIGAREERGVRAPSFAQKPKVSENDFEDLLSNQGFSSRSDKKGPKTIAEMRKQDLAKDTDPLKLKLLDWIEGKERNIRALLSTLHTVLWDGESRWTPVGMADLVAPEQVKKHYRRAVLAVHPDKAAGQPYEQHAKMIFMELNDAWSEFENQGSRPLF

Row | residual activity [%] | SMILES
19 | 88 | COc1ccc(-c2nc(-c3ccnc(N)n3)sc2C(N)=O)c(Cl)c1
20 | 97 | CCOC(=O)c1sc(-c2ccncc2)nc1O

Row | SMILES | residual activity [%]
21 | NC(=O)c1sc(-c2ccnc(N)n2)nc1-c1ccc(Cl)cc1Cl | 90

target: Dual specificity protein kinase CLK2 (Homo sapiens) (UniProt P49760); assay: Inhibition of CLK2 (unknown origin) at 1 uM relative to control; values are per cent of control; details: not given

Row | residual activity [%] | SMILES
22 | 10 | COc1ccc(-c2nc(-c3ccnc(N)n3)sc2C(N)=O)c(Cl)c1
23 | 86 | CCOC(=O)c1sc(-c2ccncc2)nc1O

Row | SMILES | residual activity [%]
24 | NC(=O)c1sc(-c2ccnc(N)n2)nc1-c1ccc(Cl)cc1Cl | 7.9

target: Casein kinase II subunit alpha (Homo sapiens) (UniProt P68400); assay: Inhibition of CSNK2A1 (unknown origin) at 1 uM relative to control; values are per cent of control; details: not given

Row | residual activity [%] | SMILES
25 | 95 | COc1ccc(-c2nc(-c3ccnc(N)n3)sc2C(N)=O)c(Cl)c1
26 | 50 | CCOC(=O)c1sc(-c2ccncc2)nc1O

Row | SMILES | residual activity [%]
27 | NC(=O)c1sc(-c2ccnc(N)n2)nc1-c1ccc(Cl)cc1Cl | 66

target: ALK tyrosine kinase receptor (Homo sapiens) (UniProt Q9UM73); assay: Inhibition of ALK (unknown origin) at 1 uM relative to control; values are per cent of control; details: not given
Sequence (Q9UM73 19-1620 limits assumed): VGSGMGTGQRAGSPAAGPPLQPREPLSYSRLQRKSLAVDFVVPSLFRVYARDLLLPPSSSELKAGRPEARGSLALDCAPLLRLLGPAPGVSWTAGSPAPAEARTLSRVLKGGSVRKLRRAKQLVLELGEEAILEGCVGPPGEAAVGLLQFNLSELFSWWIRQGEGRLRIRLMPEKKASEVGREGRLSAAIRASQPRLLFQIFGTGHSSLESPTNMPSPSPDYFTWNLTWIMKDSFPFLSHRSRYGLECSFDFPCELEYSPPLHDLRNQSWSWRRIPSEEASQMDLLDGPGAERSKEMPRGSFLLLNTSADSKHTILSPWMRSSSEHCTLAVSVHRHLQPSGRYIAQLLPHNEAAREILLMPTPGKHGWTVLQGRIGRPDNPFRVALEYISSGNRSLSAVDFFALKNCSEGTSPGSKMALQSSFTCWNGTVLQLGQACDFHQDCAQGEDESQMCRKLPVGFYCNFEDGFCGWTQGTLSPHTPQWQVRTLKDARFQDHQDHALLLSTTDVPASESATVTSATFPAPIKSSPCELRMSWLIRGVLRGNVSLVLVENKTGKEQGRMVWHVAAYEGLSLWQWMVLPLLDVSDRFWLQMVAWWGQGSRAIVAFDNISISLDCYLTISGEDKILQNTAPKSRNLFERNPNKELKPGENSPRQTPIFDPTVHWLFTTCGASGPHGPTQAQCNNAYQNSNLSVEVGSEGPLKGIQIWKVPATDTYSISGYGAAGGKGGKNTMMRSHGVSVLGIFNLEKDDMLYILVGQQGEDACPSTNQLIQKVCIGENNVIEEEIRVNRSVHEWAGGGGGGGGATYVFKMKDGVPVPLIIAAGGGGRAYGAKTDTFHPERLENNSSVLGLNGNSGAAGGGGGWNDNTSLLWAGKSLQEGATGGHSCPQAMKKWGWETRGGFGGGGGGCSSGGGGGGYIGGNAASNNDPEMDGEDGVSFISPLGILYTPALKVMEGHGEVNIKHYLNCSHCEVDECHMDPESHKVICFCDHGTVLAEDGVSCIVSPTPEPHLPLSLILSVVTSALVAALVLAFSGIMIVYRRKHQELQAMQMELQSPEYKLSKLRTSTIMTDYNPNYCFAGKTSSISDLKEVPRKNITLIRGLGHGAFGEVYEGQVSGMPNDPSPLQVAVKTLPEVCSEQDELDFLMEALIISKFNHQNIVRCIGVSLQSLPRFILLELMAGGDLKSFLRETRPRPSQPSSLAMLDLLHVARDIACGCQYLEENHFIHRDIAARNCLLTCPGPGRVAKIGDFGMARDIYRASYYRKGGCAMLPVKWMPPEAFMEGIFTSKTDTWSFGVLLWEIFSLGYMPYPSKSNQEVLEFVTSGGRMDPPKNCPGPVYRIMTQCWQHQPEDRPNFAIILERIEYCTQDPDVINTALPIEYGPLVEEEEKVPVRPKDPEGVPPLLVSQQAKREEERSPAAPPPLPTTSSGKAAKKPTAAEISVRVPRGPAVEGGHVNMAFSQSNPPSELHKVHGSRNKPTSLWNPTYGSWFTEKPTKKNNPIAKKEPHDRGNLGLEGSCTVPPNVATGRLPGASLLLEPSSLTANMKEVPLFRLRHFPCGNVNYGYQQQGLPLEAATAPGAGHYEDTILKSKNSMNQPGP

Row | residual activity [%] | SMILES
28 | 63 | COc1ccc(-c2nc(-c3ccnc(N)n3)sc2C(N)=O)c(Cl)c1
29 | 86 | CCOC(=O)c1sc(-c2ccncc2)nc1O

Row | SMILES | residual activity [%]
30 | NC(=O)c1sc(-c2ccnc(N)n2)nc1-c1ccc(Cl)cc1Cl | 100

target: Dual specificity tyrosine-phosphorylation-regulated kinase 1A (Homo sapiens) (UniProt Q13627); assay: Inhibition of DYRK1A (unknown origin) at 1 uM relative to control; values are per cent of control; details: not given

Row | residual activity [%] | SMILES
31 | 0.2 | COc1ccc(-c2nc(-c3ccnc(N)n3)sc2C(N)=O)c(Cl)c1
32 | 100 | CCOC(=O)c1sc(-c2ccncc2)nc1O

Row | SMILES | residual activity [%]
33 | NC(=O)c1sc(-c2ccnc(N)n2)nc1-c1ccc(Cl)cc1Cl | 0.1

target: Cyclin-dependent kinase 18 (Homo sapiens) (UniProt Q07002); assay: Inhibition of PCTK3 (unknown origin) at 1 uM relative to control; details: values are per cent of control
Sequence (Q07002 whole entry): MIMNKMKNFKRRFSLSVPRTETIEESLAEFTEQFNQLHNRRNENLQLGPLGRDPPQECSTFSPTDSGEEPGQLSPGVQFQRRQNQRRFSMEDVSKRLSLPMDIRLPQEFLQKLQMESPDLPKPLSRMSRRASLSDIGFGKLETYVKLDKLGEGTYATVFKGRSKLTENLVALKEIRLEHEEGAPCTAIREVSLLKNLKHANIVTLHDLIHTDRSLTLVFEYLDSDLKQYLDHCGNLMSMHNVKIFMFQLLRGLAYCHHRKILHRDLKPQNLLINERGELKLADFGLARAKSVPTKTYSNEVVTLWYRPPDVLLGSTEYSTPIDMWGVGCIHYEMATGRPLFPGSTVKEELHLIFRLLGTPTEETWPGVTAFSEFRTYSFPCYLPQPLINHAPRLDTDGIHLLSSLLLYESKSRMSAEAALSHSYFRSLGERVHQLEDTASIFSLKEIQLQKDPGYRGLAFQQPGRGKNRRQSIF
Method in brief: as §1

Row | residual binding, % of control [%] | SMILES
34 | 100 | COc1ccc(-c2nc(-c3ccnc(N)n3)sc2C(N)=O)c(Cl)c1
35 | 76 | CCOC(=O)c1sc(-c2ccncc2)nc1O

Row | SMILES | residual binding, % of control [%]
36 | NC(=O)c1sc(-c2ccnc(N)n2)nc1-c1ccc(Cl)cc1Cl | 100

target: Serine/threonine-protein kinase 32B (Homo sapiens) (UniProt Q9NY57); assay: Inhibition of YANK2 (unknown origin) at 1 uM relative to control; details: values are per cent of control
Sequence (Q9NY57 whole entry): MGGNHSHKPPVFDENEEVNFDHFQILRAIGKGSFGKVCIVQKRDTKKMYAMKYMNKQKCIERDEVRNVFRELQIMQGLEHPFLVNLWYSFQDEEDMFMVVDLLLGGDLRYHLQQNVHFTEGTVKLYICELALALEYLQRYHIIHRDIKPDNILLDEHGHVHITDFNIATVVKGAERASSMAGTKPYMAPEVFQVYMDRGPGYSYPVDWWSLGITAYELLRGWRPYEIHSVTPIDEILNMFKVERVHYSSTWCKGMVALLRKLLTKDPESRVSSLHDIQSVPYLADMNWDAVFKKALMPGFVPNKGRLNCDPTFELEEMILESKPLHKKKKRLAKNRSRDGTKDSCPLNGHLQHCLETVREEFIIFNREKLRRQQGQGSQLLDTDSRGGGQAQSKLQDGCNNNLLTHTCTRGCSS
Method in brief: as §1

Row | residual binding, % of control [%] | SMILES
37 | 88 | COc1ccc(-c2nc(-c3ccnc(N)n3)sc2C(N)=O)c(Cl)c1
38 | 82 | CCOC(=O)c1sc(-c2ccncc2)nc1O

Row | SMILES | residual binding, % of control [%]
39 | NC(=O)c1sc(-c2ccnc(N)n2)nc1-c1ccc(Cl)cc1Cl | 100
